In ChEMBL document CHEMBL4513216, “Probing the Open Global Health Chemical Diversity Library for Multistage-Active Starting Points for Next-Generation Antimalarials” (ACS Infect Dis, 2020):

Test: Toxicity liver stage against HepG2, at 10uM
Format: cell-based
Parameters: test concentration 10 uM, cell line HepG2-A16-CD81EGFP
Conditions: human, HepG2-A16-CD81EGFP cells; read-out: INHIBITION
Summary of the method: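 Uninfected HepG2-A16-CD81EGFP cells, 3 × 10^3 per well, 1536-well, plated on prespotted compound at 10 μM final, parasite-free screening media added to match infected plates; puromycin 10 μM positive, DMSO 0.5% negative; run in parallel with 48 h PbLuc assay at 37 °C, 5% CO2; viability by CellTiter-Glo luminescence, normalized to controls.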

SMILES | cytotoxicity at 10 µM [%]
COc1nonc1NCn1nc(C)cc1C | -15
CC(CNC(=O)Nc1ccc(C#N)cc1)N1CCc2ccccc21 (stereo not given) | -5.71
Cc1cc2nc(CO[C@H]3CN(C4CCCCC4)C[C@H]3F)[nH]c2cc1C | -17.5
Cc1ccc(S(=O)(=O)n2ccn(C(=O)CC(C)C)c2=O)cc1 | 11.2
Cc1ccccc1NC(=O)Nc1cc(N2CCCC2)ncn1 | -7.73
CN(C)S(=O)(=O)N1CCC(Oc2cccnn2)CC1 | 3.05
CN1CCN(C(=O)[C@H]2C[C@H]3[C@H](CCN3Cc3nccs3)O2)CC1 | 1.73
CC(C)C(=O)N1CCN(C(=O)N(C)C)CC2(CC(=O)N(C)C2)C1 (stereo not given) | -21
CC(C)=CCC/C(C)=C\CNCc1ccco1 | -12.6
CCOC(=O)N1CCN(C(=O)c2sc(-c3ccccc3F)nc2C)CC1 | 20
CNc1oc(-c2cc(S(=O)(=O)N3CCCCCC3)c(C)o2)nc1C#N | -5.28
Cc1c(Br)cnn1C(C)C(=O)Nc1nncs1 (stereo not given) | -4.61
Cc1nn(CC(=O)O)c2nccc(-c3ccc(F)cc3)c12 | -4.17
COc1c(C2SCC(=O)Nc3[nH]ncc32)cc2c(c1OC)OCO2 (stereo not given) | 0.219
Cc1ccnc(NC(=O)c2cccc(OCc3nnnn3C)c2)c1 | -0.319
Cn1cccc1C(=O)NCc1ccnc(C2CCCOC2)n1 (stereo not given) | 3.41
Cn1cc(CN2CCC(c3cc(CCO)[nH]n3)C2)cn1 (stereo not given) | 3.19
CC(C)N1CCC2(CC1)C[C@@H](O)[C@H](c1ccccc1)NC2=O | -16.7
CN(C)C(=O)c1cn[nH]c1C1(C)CCCN(Cc2ccccn2)C1 (stereo not given) | 4.68
CC1(C(=O)N2CCOCC2)CN(Cc2c[nH]cn2)CCO1 (stereo not given) | -4.61
O[C@@H]1CN(Cc2ccncc2)C[C@H]1Oc1ccccc1 | -1.44
O=C(Cn1c(=O)n(Cc2ccco2)c2ncccc21)NC1CC1 | -6.33

SMILES | cytotoxicity at 10 µM [%]
COc1ncc(C2(O)CCN(Cc3cc(F)cc(F)c3)CC2)c(OC)n1 | 0.331
O=C(N[C@@H]1CN(Cc2ccc3cc[nH]c3c2)C[C@H]1O)c1cnccn1 | -8.22
Cn1nc(C2CCCN2)c2c(C(=O)NC3CC3)cc(C3CC3)nc21 (stereo not given) | 15.3
O=C(O)c1ccccc1CN1CCC2(Cc3ccccc3CNC2=O)C1 (stereo not given) | 8.21
CCCC(=O)N1Cc2ccccc2CC2(CCN(C)C2)C1 (stereo not given) | 2.71
CCNc1ncnc2c1CN(C1CCCNCC1)C(=O)CN2C (stereo not given) | 5.5
Cc1cc(C2CCCN2C(=O)c2ccc(OCC(N)=O)cc2)no1 (stereo not given) | -43.9
Cc1noc(C2CCCN(C(=O)c3cccc(Cl)c3)C2)n1 (stereo not given) | -1.58
O=C(NC1CCN(CC2CCCC2)C1)N1CCC(OCC2CC2)CC1 (stereo not given) | 9.86
CCc1noc(CNc2cc3c(cc2Cl)OCCO3)n1 | -0.18
Cn1cnc(S(=O)(=O)N2CCCc3cccc(F)c32)c1Cl | -4.63
CC(=O)Nc1ccc(CNCC(O)c2ccccc2)cc1 (stereo not given) | -10.1
COc1ccc2c(c1)CCCN(CC(=O)NCC1CCCO1)C2 (stereo not given) | -12
CCc1ccc(CNC(=O)Nc2cc(C)on2)s1 | -11.6
O=C(CN1CCc2cncnc2C1)N1CCc2sccc2C1 | 11.9
O=C(NC1CCN(c2ncccn2)CC1)c1sccc1C1CC1 | -5.75
Cc1ccc(S(=O)(=O)NCCc2cccnc2)cc1C | 0.645
COCCN(Cc1ccc(F)cc1Cl)C(=O)c1csnn1 | 11.6
N#CCc1ccc(NC(=O)CNc2ccc(Br)cc2F)cc1 | 0.997
CN(CCn1cccn1)C1CCCN(Cc2noc(C3CC3)n2)C1 (stereo not given) | 15
CC(=O)NCc1ccc(C(=O)N2CCCC(n3cncn3)C2)o1 (stereo not given) | 17.1
O=C(O)CCN(Cc1ccc(F)c(F)c1)C(=O)C1CC1 | 1.04

SMILES | cytotoxicity at 10 µM [%]
O=C(CCc1ccncc1)Nc1ccc(OCC2CC2)cc1 | -2.56
COc1cc2c(cc1OC)S(=O)(=O)N(Cc1ccccc1C)C2=O | 10.3
CC1C(=O)Nc2cccnc2N1S(=O)(=O)c1cc(F)cc(F)c1 (stereo not given) | -5.26
COc1ccc(Cl)cc1CNC(=O)CN1CCC2(CCOC2)C1 (stereo not given) | -61.7
CCN(C)S(=O)(=O)NCC(O)c1cc2ccccc2s1 (stereo not given) | -8.26
CN1CCN(C(=O)Cc2ccc(S(=O)(=O)C(F)F)cc2)CC1 | 12
O=C(CCN1CCC(c2cc3ccccc3[nH]2)CC1)N1CCOCC1 | -3.81
Cc1csc(CCCNC(C)CC(=O)Nc2ccc(F)cc2)n1 (stereo not given) | 1.52
O=C(O)c1ccc(CCNC(=O)C2(O)Cc3ccccc3C2)cc1 | 3.69
COc1cccc(CNCCc2cc(F)cc3c2OCOC3)c1 | -23.1
CN1CCCCC1C(=O)N1CCN(c2ccccc2C#N)CC1 (stereo not given) | -6.85
CCN(Cc1c(F)cccc1Cl)c1cc(C2CCNCC2)nc(C)n1 | 5.16
CNC(=O)CNCC1(O)CCCN(Cc2ccc(F)c(F)c2)C1=O (stereo not given) | -9.88
CSCC(=O)N[C@H]1CN(Cc2c(C)noc2C)C[C@@H]1C(C)C | 5.4
Cc1nc(C(C)NC(=O)c2cn(Cc3ccc(Cl)cc3)nn2)n[nH]1 (stereo not given) | 10.2
COc1cccc(CN(C)Cc2[nH]c3ccccc3c2C)c1O | 3.38
Cc1ccccc1OCC(O)C(=O)N1CCC2(CC1)CN(C)C(=O)O2 (stereo not given) | -47.6
Cc1nsc(NC(=O)NC2CCCN(C)C2)n1 (stereo not given) | -17.1
O=C(NCCc1ccc(Cl)cc1)c1coc(CN2CCOCC2)c1 | 0.383
CCN1CCC(CC(=O)NC[C@H]2CCc3ccccc3O2)CC1 | -28.4
Cc1nnc(CNC(=O)[C@@H]2C[C@H](NC(=O)C(C)(C)C)CN2C)[nH]1 | 1.76
Cc1ccc(C)c(-n2cc(CN3CC[C@@H](O)C3)c(-c3ccccc3)n2)c1 | -6.77

SMILES | cytotoxicity at 10 µM [%]
CN(Cc1ccsc1)C(=O)c1n[nH]c(N)c1-c1ccccc1 | -6.27
COc1ccc(CN2CCN(CC3CC3)[C@@H]3CS(=O)(=O)C[C@@H]32)cc1C | -1.95
COCC(=O)N1CCCC(C(=O)N(C)CCCc2cnn(C)c2)C1 (stereo not given) | -137
COc1ccc(-c2n[nH]cc2CN(C)CCc2scnc2C)c(F)c1 | 3.06
Cn1ccc2ccc(C(=O)N3CCN(C(=O)N4CCOCC4)CC3)cc21 | -21.1
Cc1noc(C)c1CN1CC2(CCN(C(=O)c3cscn3)CC2)CC1=O | -8.86
COc1ccc(-n2nnc(C(=O)NC(C)C)c2C2CC2)cc1 | -14.7
O=C1CCC(=O)N1c1nn(Cc2ccc(F)cc2)cc1Cl | -13.2
O=C(Cc1ccsc1)N1CCC(n2nc(-c3ccco3)ccc2=O)CC1 | -8.98
O=C(Nc1cccc(CNCc2cccnc2)c1)C1CCCC1 | -9.27
CCN1CCN(C(=O)c2ccc(Cn3ccccc3=O)o2)CC1 | -9.39
CCCc1nc(C(C)(C)NC(=O)C2CC(=O)N(C3CC3)C2)no1 (stereo not given) | -4.41
Cc1nccn1C1CCCN(C(=O)COC2CCCC2)C1 (stereo not given) | -10.5
O=C(COCC(F)(F)F)N1CCCC(n2cccn2)C1 (stereo not given) | -6.28
Cc1cnn(CC(=O)N2CCC(Nc3ccc(C)nn3)CC2)c1 | -21.2
Cc1cc(CN2CCCC(c3cc(C(F)(F)F)[nH]n3)C2)no1 (stereo not given) | -0.674
NC(=O)CN1CCCN(C(=O)Cc2ccc3c(c2)OCCO3)CC1 | 0.169
Cc1cc(NC(=O)NCC2COc3ccccc3C2)no1 (stereo not given) | -9.47
Cc1cn2c(n1)CCC(NC(=O)c1[nH]ncc1Br)C2 (stereo not given) | -6.49
FC(F)(F)COCCN1CCOC(Cn2cccn2)C1 (stereo not given) | -6.1
O=C(O)c1cc(S(=O)(=O)Nc2cc(F)cc(F)c2)cc2c1OCCO2 | -12.6
c1cc(CNCC2CNc3ccnn3C2)cc(OC2CCCCC2)n1 (stereo not given) | -8.78

SMILES | cytotoxicity at 10 µM [%]
O=C(c1cccc2c1OCCO2)N1CCCC1Cn1cccn1 (stereo not given) | -10.7
COC(=O)c1cccn1C1CCN(C(=O)c2cc(F)ccc2F)CC1 | -9.62
Cc1ccc(N(C)C2CCN(C(=O)c3ccsc3)CC2)nn1 | -12.1
Cc1cnc2c(S(=O)(=O)NCC3CCS(=O)(=O)C3)cccc2c1 (stereo not given) | -7.52
Cc1cc(C)n(CC2CCCN2CCc2ccncc2)n1 (stereo not given) | -15.5
CC(C)c1nn(C)c(N(C)C)c1CNCc1ccccc1CN(C)C | 1.53
COc1ccc(CC(=O)N2CCN(c3nccn3C)CC2)cc1 | 5.06
CCN1CCN(C)C(=O)C12CCN(Cc1cccc(C)c1)CC2 | -2.95
CN(C)CCOCC1CN(C(=O)c2ccnnc2)Cc2ccnn2C1 (stereo not given) | 7.89
CN(C)C(=O)CO[C@H]1CN(Cc2ccoc2)[C@@H]2COC[C@H]12 | 6.17
Cc1nc(C)c(C(=O)N2CCc3nc4c(C)csc4c(=O)n3CC2)s1 | 4.11
O=C1[C@H]2CN(CC3CC3)C[C@H]2CN1Cc1cccc(F)c1 | 5.56
COCCN1CCO[C@@H]2CN(S(=O)(=O)c3cccnc3)C[C@@H]2C1 | 16.3
CC(C)C(=O)N1CCCC(c2cc(C(F)F)n3ncnc3n2)C1 (stereo not given) | 1.18
COCCN1CCC2(CC1)CN(C(=O)c1ccccc1)CCO2 | 1.61
CC(=O)N1CCC2(CN(CC3CCCC3)C2)C1 | 2.05
O=C(c1cnccn1)N1CCOC2(CCCN(c3ncccc3F)C2)C1 (stereo not given) | 0.199
CCN1CC(=O)NCC12CCN(C(=O)c1ccno1)C2 (stereo not given) | -2.75
O=C(NCCCN1CCOCC1)c1ccn(-c2ccc3ccccn23)n1 | 5.17
CN(C)CCn1c2c(ccc1=O)CC(NC(=O)NC1CCCC1)CC2 (stereo not given) | -0.913
CC(C)Cc1cc(CN2C[C@@H]3CC[C@H]2CN(Cc2cscn2)C3)n[nH]1 | -2.03
Oc1cccc(CN2C[C@@H]3CC[C@H]2CN(Cc2ccc(F)cc2)C3)c1 | -135
